According to ChEMBL document CHEMBL4028901, “Novel Antitubercular 6-Dialkylaminopyrimidine Carboxamides from Phenotypic Whole-Cell High Throughput Screening of a SoftFocus Library: Structure-Activity Relationship and Target Identification Studies” (J Med Chem, 2017):
In brackets after ≈: the same amount, converted by molar mass.

Experiments:
[1] = test system: Mycobacterium tuberculosis; assay: Antibacterial activity against cytochrome bd oxidase knockout GFP-fused Mycobacterium tuberculosis H37RvMA grown in GAST/Fe medium measured on day 7 and day 14 post inoculation by fluorescence plate reader assay; assay type: functional
[2] = test system: Mycobacterium tuberculosis; assay: Antibacterial activity against cytochrome bd oxidase knockout GFP-fused Mycobacterium tuberculosis H37RvMA grown in 7H9/GLU/ADC medium measured on day 7 and day 14 post inoculation by fluorescence plate reader assay; assay type: functional; conditions: Mycobacterium tuberculosis, H37RvMA; read-out: MIC99
[3] = Kinetic solubility of the compound in pH 7.4 solution at 10 to 220 uM after 2 hrs by shake flask method; assay type: physicochemical; conditions: buffer, pH 7.4, 2 h, 220 µM
[4] = test system: Mycobacterium tuberculosis; assay: Antibacterial activity against Mycobacterium tuberculosis H37RvMA grown in 7H9/ADC medium measured 7 to 14 days post inoculation by broth microdilution method; assay type: functional
[5] = test system: Mycobacterium tuberculosis; assay: Antibacterial activity against Mycobacterium tuberculosis H37RvMA grown in GAST/Fe medium measured 7 to 14 days post inoculation by broth microdilution method; assay type: functional
Method in brief: (§1)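 H37RvMa grown to OD600 0.6–0.7, diluted 1:100 in GAST/Fe. Compounds two-fold serially diluted from a top concentration of 640 μM, in duplicate. Incubated at 37 °C with humidification.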

Vero = assay: Cytotoxicity against African green monkey Vero cells assessed as reduction in cell viability by MTT assay; assay type: cell-based; conditions: Chlorocebus sabaeus
Method in brief: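 MTT assay in Vero cells, samples in triplicate on one occasion. Stocks at 20 mg/mL in DMSO, diluted in complete medium as 10-fold serial dilutions over 6 concentrations. Emetine used as reference. IC50 derived by non-linear dose-response curve fitting.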

[6] = Kinetic solubility of the compound in fasted-state simulated intestinal fluid at 10 to 220 uM at pH 6.5 after 2 hrs by shake flask method; assay type: physicochemical; conditions: read-out: Kinetic_solubility
Method in brief: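 Miniaturised shake flask. 10 mM DMSO stocks spiked 1:50 into duplicate FaSSIF (pH 6.5), 2% final DMSO. Shaken 2 h at 25 °C, filtered, analysed by HPLC-DAD against calibration standards (10–220 μM).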

[7] = Lipophilicity, log P of the compound at 100 uM at pH 7.4 after 3 hrs by shake-flask method; assay type: physicochemical; conditions: buffer
Method in brief: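 Shake-flask method run in triplicate. A 10 mM stock was spiked into a 1:1 mixture of phosphate buffer (pH 7.4) and n-octanol, then shaken at 1500 rpm on an orbital shaker for 3 h at room temperature.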

[8] = test system: Mycobacterium tuberculosis; assay: Antibacterial activity against Mycobacterium tuberculosis H37Rv grown in middlebrook 7H9 medium measured on day 7 and 14 by MABA assay; assay type: functional; conditions: 168 h
[9] = test system: Mycobacterium tuberculosis; assay: Antibacterial activity against Mycobacterium tuberculosis […] SAWC1125 grown in middlebrook 7H9 medium measured on day 7 and 14 by MABA assay; assay type: functional; conditions: 168 h
Method in brief: (§2)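 Clinical M. tuberculosis strains tested by broth microdilution in 7H9 medium. On days 7 and 14, Alamar Blue added and plates reincubated 24 h at 37 °C. Colour read by eye (blue means no growth, pink means growth). MIC90 is the lowest concentration with no colour change.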

[10] = test system: Mycobacterium tuberculosis; assay: Antibacterial activity against Mycobacterium tuberculosis […] SAWC3933 grown in middlebrook 7H9 medium measured on day 7 and 14 by MABA assay; assay type: functional; conditions: 168 h; method in brief: as §2
[11] = test system: Mycobacterium tuberculosis; assay: Antibacterial activity against Mycobacterium tuberculosis […] SAWC3385 grown in middlebrook 7H9 medium measured on day 7 and 14 by MABA assay; assay type: functional; conditions: 168 h; method in brief: as §2
[12] = test system: Mycobacterium tuberculosis; assay: Antibacterial activity against Mycobacterium tuberculosis […] SAWC3200 grown in middlebrook 7H9 medium measured on day 7 and 14 by MABA assay; assay type: functional; conditions: 168 h; method in brief: as §2
[13] = test system: Mycobacterium tuberculosis; assay: Antibacterial activity against Mycobacterium tuberculosis […] SAWC3388 grown in middlebrook 7H9 medium measured on day 7 and 14 by MABA assay; assay type: functional; conditions: 168 h; method in brief: as §2
[14] = test system: Mycobacterium tuberculosis; assay: Antibacterial activity against Mycobacterium tuberculosis […] SAWC3906 grown in middlebrook 7H9 medium measured on day 7 and 14 by MABA assay; assay type: functional; conditions: 168 h; method in brief: as §2
Liver [15] = assay: Metabolic stability in rat liver microsomes assessed as compound remaining at 0.1 uM after 30 mins by LC-MS/MS analysis; assay type: ADME, microsome; conditions: 0.5 h
Method in brief: (§3)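 Compound at 0.1 μM incubated in duplicate with mouse, rat or pooled human liver microsomes (0.4 mg/mL) at 37 °C. Run with and without 1 mM NADPH, sampled at predetermined time points.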

Plasma = assay: Fraction unbound in human plasma at 5 uM pre-incubated for 1 hr by ultra-centrifugation and LC-MS/MS method; assay type: ADME, cell-free
Method in brief: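 Pooled human plasma spiked to 5 μM and pre-incubated 1 h at 37 °C. Duplicate aliquots ultracentrifuged 4 h at 37 °C; an unspun aliquot served as the total sample. Analyte measured by LC-MS/MS.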

Liver [16] = assay: Metabolic stability in human liver microsomes assessed as compound remaining at 0.1 uM after 30 mins by LC-MS/MS analysis; assay type: ADME, microsome; conditions: 0.5 h; method in brief: as §3
Liver [17] = assay: Metabolic stability in mouse liver microsomes assessed as compound remaining at 0.1 uM after 30 mins by LC-MS/MS analysis; assay type: ADME, microsome; conditions: 0.5 h; method in brief: as §3
Mus musculus [18] = assay: Apparent elimination half life in C57/BL6 mouse at 20 mg/kg, po measured up to 24 hrs post dose by LC-MS/MS analysis; assay type: ADME, organism-based; conditions: in vivo
Method in brief: (§4)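 Male mice, 3 per route, not fasted, free access to water. Oral dose given as aqueous suspension in 0.5% (w/v) hydroxypropyl methylcellulose with 0.4% (v/v) Tween 80. Blood drawn into heparinised tubes at 0.5, 1, 3, 5, 8, 12 and 24 h, kept below -15 °C, protein-precipitated with ice-cold acetonitrile. Quantified by LC-MS/MS against standards made in drug-free mouse blood.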

Mus musculus [19] = assay: Cmax in C57/BL6 mouse at 20 mg/kg, po measured up to 24 hrs post dose by LC-MS/MS analysis; assay type: ADME, organism-based; set-up: dose 20 mg/kg, route oral; conditions: in vivo; method in brief: as §4
Mus musculus [20] = assay: AUC (0 to infinity) in C57/BL6 mouse at 20 mg/kg, po measured up to 24 hrs post dose by LC-MS/MS analysis; assay type: ADME, organism-based; set-up: dose 20 mg/kg, route oral, time infinity; conditions: in vivo; method in brief: as §4
Mus musculus [21] = assay: Oral bioavailability in C57/BL6 mouse at 20 mg/kg measured up to 24 hrs post dose by LC-MS/MS analysis; assay type: ADME, organism-based; conditions: in vivo; method in brief: as §4
Mus musculus [22] = assay: Apparent elimination half life in C57/BL6 mouse at 5 mg/kg, iv measured up to 24 hrs post dose by LC-MS/MS analysis; assay type: ADME, organism-based; conditions: in vivo
Method in brief: (§5)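 Male mice, 3 animals, not fasted, given an IV bolus in 10% DMSO, 50% propylene glycol/ethanol (4:1) and 40% polyethylene glycol or water. Blood sampled into heparinised tubes at 0.17, 0.5, 1, 3, 5, 8, 12 and 24 h, stored frozen, precipitated with ice-cold acetonitrile. Measured by LC-MS/MS with internal standards against blood-matrix calibration standards.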

Mus musculus [23] = assay: Volume of distribution in C57/BL6 mouse at 5 mg/kg, iv measured up to 24 hrs post dose by LC-MS/MS analysis; assay type: ADME, organism-based; conditions: in vivo; method in brief: as §5
Mus musculus [24] = assay: AUC (0 to infinity) in C57/BL6 mouse at 5 mg/kg, iv measured up to 24 hrs post dose by LC-MS/MS analysis; assay type: ADME, organism-based; set-up: dose 5 mg/kg, route intravenous, time infinity; conditions: in vivo; method in brief: as §5
Mus musculus [25] = assay: Tmax in C57/BL6 mouse at 20 mg/kg, po measured up to 24 hrs post dose by LC-MS/MS analysis; assay type: ADME, organism-based; conditions: in vivo; method in brief: as §4
[26] = test system: Mycobacterium tuberculosis; assay: Antibacterial activity against wild type Mycobacterium tuberculosis H37Rv grown in GAST/Fe medium measured on day 14 post inoculation by broth microdilution method; assay type: functional; conditions: 336 h; method in brief: as §1

SMILES	MIC99 [1] [µM]	MIC99 [2] [µM]	Kinetic_solubility [3] [µM]	MIC99 [4] [µM]	MIC99 [5] [µM]	IC50 (Vero) [µM]	solubility kinetic at 2 h [6] [µM]	logD at 3 h, 100 µM [7]	MIC90 [9] [µM]	MIC90 [10] [µM]	MIC90 [11] [µM]	MIC90 [12] [µM]	MIC90 [13] [µM]	MIC90 [14] [µM]	Stability (Liver [15]) [%]	Fu (Plasma) [%]	Stability (Liver [16]) [%]	Stability (Liver [17]) [%]	betat1/2(app) (Mus musculus [18]) [h]	Cmax (Mus musculus [19]) [µM]	further results
CN(Cc1ccc(C(F)(F)F)cc1)c1cc(C(=O)NC2CCCCC2)ncn1	12 (≈ 4.71 µg/mL)	> 125	5																		
CN(Cc1ccc(S(C)(=O)=O)cc1)c1cc(C(=O)Nc2ccccc2)ncn1	> 125	> 125	10																		
CN1CCN(c2ccc(NC(=O)c3cc(N(C)Cc4ccc(C(F)(F)F)cc4)ncn3)cc2)CC1			< 5	3.13 (≈ 1.52 µg/mL)	1.25 (≈ 0.606 µg/mL)	161	150 (≈ 72.7 µg/mL)	5	2.5 to 5 (≈ 1.21 to 2.42 µg/mL)	1.25 to 2.5 (≈ 0.606 to 1.21 µg/mL)	1.25 (≈ 0.606 µg/mL)	1.25 (≈ 0.606 µg/mL)	1.25 to 2.5 (≈ 0.606 to 1.21 µg/mL)	0.31 to 0.63 (≈ 0.15 to 0.305 µg/mL)	37	0.14	57	21	15.8	0.42	MIC90 [8]: 1.25 to 2.5 µM (≈ 0.606 to 1.21 µg/mL); AUC (Mus musculus [20]): 564 µM·min; F (Mus musculus [21]): 26%; betat1/2(app) (Mus musculus [22]): 10.3 h; Vd (Mus musculus [23]): 21.8 L/kg; AUC (Mus musculus [24]): 540 µM·min
CN(Cc1ccc(C(F)(F)F)nc1)c1cc(C(=O)Nc2ccccc2)ncn1				37 (≈ 14.3 µg/mL)	10 (≈ 3.87 µg/mL)	258	< 5	3.7							72	0.05	85	87	7.2	3.4	Tmax (Mus musculus [25]): 4 h; AUC (Mus musculus [20]): 1999 µM·min; F (Mus musculus [21]): 42%; betat1/2(app) (Mus musculus [22]): 0.7 h; Vd (Mus musculus [23]): 0.7 L/kg; AUC (Mus musculus [24]): 1179 µM·min
CN(Cc1ccc(C(F)(F)F)nc1)c1cc(C(=O)Nc2nncs2)ncn1			191	50 (≈ 19.8 µg/mL)	5 (≈ 1.98 µg/mL)	28	195 (≈ 77.1 µg/mL)	1.4	2.5 (≈ 0.988 µg/mL)	10 to 20 (≈ 3.95 to 7.91 µg/mL)	10 (≈ 3.95 µg/mL)	2.5 to 5 (≈ 0.988 to 1.98 µg/mL)	10 (≈ 3.95 µg/mL)	2.5 to 5 (≈ 0.988 to 1.98 µg/mL)	88	0.32	100	78	3	10.8	Tmax (Mus musculus [25]): 1 h; AUC (Mus musculus [20]): 5614 µM·min; F (Mus musculus [21]): 67%; betat1/2(app) (Mus musculus [22]): 3 h; Vd (Mus musculus [23]): 1.7 L/kg; AUC (Mus musculus [24]): 2106 µM·min
CC(C)Oc1ccc(NC(=O)c2cc(N(C)Cc3ccc(F)cc3)ncn2)cc1				5 (≈ 1.97 µg/mL)	1.2 (≈ 0.473 µg/mL)	254	< 5	5	2.5 (≈ 0.986 µg/mL)	2.5 (≈ 0.986 µg/mL)	0.31 (≈ 0.122 µg/mL)	< 0.08	0.31 (≈ 0.122 µg/mL)	0.31 (≈ 0.122 µg/mL)	43	0.04	64	37			MIC99 [26]: 1.25 to 5 µM (≈ 0.493 to 1.97 µg/mL); MIC90 [8]: 1.25 µM (≈ 0.493 µg/mL)
CN(Cc1cccnc1)c1cc(C(=O)Nc2ccccc2)ncn1	37 (≈ 11.8 µg/mL)	48 (≈ 15.3 µg/mL)	150																		
